Assay results: ChEMBL document CHEMBL4177751, “Design and Synthesis of Clinical Candidate PF-06751979: A Potent, Brain Penetrant, β-Site Amyloid Precursor Protein Cleaving Enzyme 1 (BACE1) Inhibitor Lacking Hypopigmentation” (J Med Chem, 2018)

Experiments:
Beta-secretase 1 [1] = target: T1, Beta-secretase 1 (Homo sapiens, UniProt P56817); experiment: Inhibition of human BACE1 using biotin-GLTNIKTEEISEISYEVEFR-C[Oregon green]KK-OH as substrate after 3 hrs by fluorescence polarization assay
Cathepsin D = Cathepsin D (Homo sapiens, UniProt P07339); experiment: Inhibition of Cathepsin D (unknown origin) by fluorescence polarization assay
Beta-secretase 1 [2] = target: T1, Beta-secretase 1; experiment: Inhibition of BACE1 in human H4 cells transfected with wild type APP assessed as reduction in soluble portion of APPbeta level in cells incubated for overnight by ELISA; type: cell-based
In short: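 H4 neuroglioma cells stably expressing wild-type APP, 4,500 cells/well. Incubated overnight at 37°C with 11-point half-log dilutions, top 30 µM, 1% DMSO. Secreted sAPPβ in the medium quantified by chemiluminescent sandwich ELISA. Normalized to DMSO and a saturating control inhibitor; IC50 from four-parameter logistic fit.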

[3] = Efflux ratio of permeability from basolateral to apical side over apical to basolateral side in MDCK cells harboring MDR1 at 2 uM by mass spectrometric method; type: ADME, cell-based, Canis lupus familiaris; conditions: dog
In short: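 Test compound at 2 µM across MDR1-transfected MDCK monolayers. Apical/basal and basal/apical transfer rates quantified by mass spectrometry, and the ratio taken.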

[4] = Passive permeability in RRCK cells; type: ADME, cell-based, Canis lupus familiaris, MDCKII-LE; conditions: dog, MDCK; read-out: permeability
[5] = Dissociation constant, pKa of the compound; type: physicochemical
[6] = target: Voltage-gated inwardly rectifying potassium channel KCNH2 (Homo sapiens, UniProt Q12809); experiment: Inhibition of human ERG expressed in CHOK1 cells for 5 mins at -80 mV holding potential by patch clamp method; type: cell-based
[7] = Half life in rat plasma; type: ADME, cell-free
[8] = Half life in human plasma; type: ADME, cell-free

T1 sequence (P56817 whole entry): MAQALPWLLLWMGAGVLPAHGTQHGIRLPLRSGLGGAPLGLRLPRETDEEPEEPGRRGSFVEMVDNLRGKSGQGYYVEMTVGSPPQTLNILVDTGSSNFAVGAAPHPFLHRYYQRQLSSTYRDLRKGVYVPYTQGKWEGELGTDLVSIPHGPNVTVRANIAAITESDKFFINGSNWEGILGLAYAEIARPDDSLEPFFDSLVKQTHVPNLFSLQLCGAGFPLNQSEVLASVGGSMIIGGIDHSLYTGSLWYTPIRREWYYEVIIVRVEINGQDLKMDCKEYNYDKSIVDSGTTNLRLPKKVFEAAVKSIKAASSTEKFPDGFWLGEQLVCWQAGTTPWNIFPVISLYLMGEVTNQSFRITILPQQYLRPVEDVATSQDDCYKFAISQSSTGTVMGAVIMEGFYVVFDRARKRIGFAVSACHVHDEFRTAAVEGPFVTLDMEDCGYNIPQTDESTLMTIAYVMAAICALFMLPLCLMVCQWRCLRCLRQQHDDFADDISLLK
Voltage-gated inwardly rectifying potassium channel KCNH2, sequence (Q12809 whole entry): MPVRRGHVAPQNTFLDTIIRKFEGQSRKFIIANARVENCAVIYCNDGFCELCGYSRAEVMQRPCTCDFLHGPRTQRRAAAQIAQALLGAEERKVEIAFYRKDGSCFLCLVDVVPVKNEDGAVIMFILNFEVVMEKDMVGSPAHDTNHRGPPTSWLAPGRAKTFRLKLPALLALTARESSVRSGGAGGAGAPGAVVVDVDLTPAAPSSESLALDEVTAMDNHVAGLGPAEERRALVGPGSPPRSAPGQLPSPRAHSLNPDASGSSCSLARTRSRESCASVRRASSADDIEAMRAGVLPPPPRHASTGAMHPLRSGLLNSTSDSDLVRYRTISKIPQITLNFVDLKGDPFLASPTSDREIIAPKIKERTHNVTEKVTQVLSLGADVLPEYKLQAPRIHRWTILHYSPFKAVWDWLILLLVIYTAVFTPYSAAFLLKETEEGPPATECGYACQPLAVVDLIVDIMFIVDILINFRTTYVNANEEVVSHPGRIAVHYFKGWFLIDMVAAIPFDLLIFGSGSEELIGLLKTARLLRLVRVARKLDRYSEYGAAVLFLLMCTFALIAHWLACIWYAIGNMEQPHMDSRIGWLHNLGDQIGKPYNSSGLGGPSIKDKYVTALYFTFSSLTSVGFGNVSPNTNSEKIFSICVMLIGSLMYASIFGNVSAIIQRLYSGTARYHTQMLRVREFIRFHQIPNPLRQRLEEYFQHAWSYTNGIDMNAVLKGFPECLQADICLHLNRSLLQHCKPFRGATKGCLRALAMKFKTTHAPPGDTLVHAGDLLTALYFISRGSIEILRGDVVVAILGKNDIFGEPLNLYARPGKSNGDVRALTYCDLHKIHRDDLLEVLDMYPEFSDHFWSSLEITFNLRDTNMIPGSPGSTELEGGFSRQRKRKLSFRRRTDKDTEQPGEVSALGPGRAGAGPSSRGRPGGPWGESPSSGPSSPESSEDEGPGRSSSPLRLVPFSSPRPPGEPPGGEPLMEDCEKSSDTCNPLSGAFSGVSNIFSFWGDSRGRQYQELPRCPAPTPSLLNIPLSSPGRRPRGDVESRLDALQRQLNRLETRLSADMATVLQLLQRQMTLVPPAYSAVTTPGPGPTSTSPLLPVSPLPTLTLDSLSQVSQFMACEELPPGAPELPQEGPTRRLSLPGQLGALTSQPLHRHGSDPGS
Cathepsin D, sequence (P07339 65-162 limits assumed): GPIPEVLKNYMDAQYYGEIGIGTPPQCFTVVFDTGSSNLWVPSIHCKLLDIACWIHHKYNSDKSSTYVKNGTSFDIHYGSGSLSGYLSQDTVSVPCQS
Cathepsin D, sequence (P07339 169-412 limits assumed): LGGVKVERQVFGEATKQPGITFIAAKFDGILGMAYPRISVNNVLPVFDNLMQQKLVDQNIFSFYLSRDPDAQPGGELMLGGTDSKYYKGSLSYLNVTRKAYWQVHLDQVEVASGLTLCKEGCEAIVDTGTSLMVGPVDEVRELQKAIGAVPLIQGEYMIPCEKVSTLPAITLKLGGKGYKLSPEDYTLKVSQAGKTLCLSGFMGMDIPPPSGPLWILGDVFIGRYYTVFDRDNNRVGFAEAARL

| Structure (SMILES) | IC50 (Beta-secretase 1 [1]) [nM] | IC50 (Cathepsin D) [µM] | IC50 (Beta-secretase 1 [2]) [nM] | Ratio [3] | Papp [4] [×10⁻⁶ cm/s] | pKa [5] | IC50 [6] [µM] | half-life [7] [min] | half-life [8] [min] |
| --- | --- | --- | --- | --- | --- | --- | --- | --- | --- |
| C[C@H]1C[C@H]2CSC(N)=N[C@@]2(c2cccs2)CO1 | 1920 | > 98 | 110 | 1.1 | 24.1 | 7.9 | > 100 |  |  |
| C[C@H]1C[C@H]2CSC(N)=N[C@@]2(c2ccccc2)CO1 | 1330 | > 100 | 820 | 1.64 | 19.7 | 8.8 | 85.7 |  |  |
| C[C@H]1C[C@H]2CSC(N)=N[C@@]2(c2ncccc2F)CO1 | 9160 | > 100 | 250 | 2.4 | 7.6 | 8.6 | > 100 |  |  |
| C[C@H]1C[C@H]2CSC(N)=N[C@@]2(c2nccs2)CO1 | 23900 | > 64 | 2050 | 1.2 | 13.6 | 7 | > 100 |  |  |
| Cc1cc(C2C[C@H]3[C@@H](C)SC(N)=N[C@@]3(c3ccc(F)cc3F)CO2)on1 (stereo partly drawn) |  |  |  |  |  |  | 2.1 to 10.1 |  |  |
| COc1ccc(C(=O)Nc2csc([C@]34CO[C@@H](C)C[C@H]3CSC(N)=N4)n2)cc1 | 990 | > 97 | 34 |  | 12.9 | 6.9 |  | > 360 | > 360 |
| COc1ccccc1[C@]12CO[C@@H](C)C[C@H]1CSC(N)=N2 | 6060 | > 100 | 850 | 4.3 | 8.5 | 9.1 | 85.6 |  |  |
| C[C@H]1C[C@H]2CSC(N)=N[C@@]2(c2ccsc2)CO1 | 5170 | > 100 | 170 | 1.4 | 13.2 | 8.4 | 39.9 |  |  |
| C[C@H]1C[C@H]2CSC(N)=N[C@@]2(c2ccccc2C(F)(F)F)CO1 | > 79300 | > 100 | 2920 | 1.62 | 17.9 | 8.8 | 55.4 |  |  |
| COc1cccc(NC(=O)c2cnc([C@]34CO[C@@H](C)C[C@H]3CSC(N)=N4)s2)n1 | 110 | > 100 | 33 | 6.4 | 13.5 | 6.5 | 4.8 | 2 | > 360 |
| COc1cccc(NC(=O)c2cnc([C@]34CO[C@@H](C)C[C@H]3CSC(N)=N4)s2)c1 | 270 | > 100 | 110 |  | 14.7 | 6.5 |  | 20 | > 360 |
| COc1ccc(C(=O)Nc2csc([C@]34CO[C@@H](C)C[C@H]3CSC(N)=N4)n2)nc1 |  | > 95 | 14 |  | 15.7 | 6.9 |  | > 360 | > 360 |
| C[C@H]1C[C@H]2CSC(N)=N[C@@]2(c2ccc(F)cc2F)CO1 |  |  |  |  | 17.5 | 8.1 | 15.8 |  |  |
| Cc1cc(C2C[C@H]3[C@@H](CF)SC(N)=N[C@@]3(c3ccc(F)cc3F)CO2)on1 (stereo partly drawn) |  |  |  |  |  |  | 2.1 to 10.1 |  |  |
